Measured values reported in ChEMBL document CHEMBL4308847, “Discovery, Structure-Activity Relationship, and Biological Characterization of a Novel Series of 6-((1 H-Pyrazolo[4,3- b]pyridin-3-yl)amino)-benzo[ d]isothiazole-3-carboxamides as Positive Allosteric Modulators of the Metabotropic Glutamate Receptor 4 (mGlu4)” (J Med Chem, 2018).

Key:
[1] = Intrinsic clearance in rat liver microsomes at 1 uM preincubated for 5 mins followed by NADPH addition measured up to 45 mins by LC-MS/MS analysis; assay type: ADME, Microsome; settings: read-out: CLH
Summary of the method: (§1)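 Intrinsic and predicted hepatic clearance derived from liver microsome incubations.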

Cytochrome P450 1A2 = molecular target: T1, Cytochrome P450 1A2 (Homo sapiens, UniProt P05177); experiment: Inhibition of CYP1A2 in human liver microsomes using phenacetin as substrate preincubated for 15 mins followed by substrate addition and measured after 8 mins by LC-MS/MS analysis; assay type: ADME
T1 sequence (P05177 whole entry): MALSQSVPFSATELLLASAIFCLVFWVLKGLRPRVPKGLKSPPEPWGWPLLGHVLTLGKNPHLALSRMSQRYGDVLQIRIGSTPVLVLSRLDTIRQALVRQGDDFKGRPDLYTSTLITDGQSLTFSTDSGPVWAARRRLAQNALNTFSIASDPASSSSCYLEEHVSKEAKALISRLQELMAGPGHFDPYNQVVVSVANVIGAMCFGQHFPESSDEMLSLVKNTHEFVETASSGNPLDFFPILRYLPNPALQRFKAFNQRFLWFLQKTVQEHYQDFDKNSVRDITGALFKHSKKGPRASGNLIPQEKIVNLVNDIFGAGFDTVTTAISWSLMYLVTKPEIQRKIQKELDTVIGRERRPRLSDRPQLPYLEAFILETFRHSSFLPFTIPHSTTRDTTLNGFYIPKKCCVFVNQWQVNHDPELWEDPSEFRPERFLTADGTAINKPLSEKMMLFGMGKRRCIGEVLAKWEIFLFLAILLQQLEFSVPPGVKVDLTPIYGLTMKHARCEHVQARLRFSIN
Summary of the method: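 IC50 for CYP1A2 inhibition determined in human liver microsomes using specific probe substrate-metabolite pairs.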

[2] = molecular target: T2, Metabotropic glutamate receptor 4 (Homo sapiens, UniProt Q14833); experiment: Positive allosteric modulation of human mGlu4 receptor expressed in CHO cells co-expressing Gqi5 assessed as increase in glutamate-induced calcium mobilization preincubated for 142 secs followed by EC20 glutamate addition and subsequent EC80 glutamate addition after 147 secs by Fluo-4-AM dye based fluorescence assay; assay type: functional, cell-based
T2 sequence (Q14833 whole entry): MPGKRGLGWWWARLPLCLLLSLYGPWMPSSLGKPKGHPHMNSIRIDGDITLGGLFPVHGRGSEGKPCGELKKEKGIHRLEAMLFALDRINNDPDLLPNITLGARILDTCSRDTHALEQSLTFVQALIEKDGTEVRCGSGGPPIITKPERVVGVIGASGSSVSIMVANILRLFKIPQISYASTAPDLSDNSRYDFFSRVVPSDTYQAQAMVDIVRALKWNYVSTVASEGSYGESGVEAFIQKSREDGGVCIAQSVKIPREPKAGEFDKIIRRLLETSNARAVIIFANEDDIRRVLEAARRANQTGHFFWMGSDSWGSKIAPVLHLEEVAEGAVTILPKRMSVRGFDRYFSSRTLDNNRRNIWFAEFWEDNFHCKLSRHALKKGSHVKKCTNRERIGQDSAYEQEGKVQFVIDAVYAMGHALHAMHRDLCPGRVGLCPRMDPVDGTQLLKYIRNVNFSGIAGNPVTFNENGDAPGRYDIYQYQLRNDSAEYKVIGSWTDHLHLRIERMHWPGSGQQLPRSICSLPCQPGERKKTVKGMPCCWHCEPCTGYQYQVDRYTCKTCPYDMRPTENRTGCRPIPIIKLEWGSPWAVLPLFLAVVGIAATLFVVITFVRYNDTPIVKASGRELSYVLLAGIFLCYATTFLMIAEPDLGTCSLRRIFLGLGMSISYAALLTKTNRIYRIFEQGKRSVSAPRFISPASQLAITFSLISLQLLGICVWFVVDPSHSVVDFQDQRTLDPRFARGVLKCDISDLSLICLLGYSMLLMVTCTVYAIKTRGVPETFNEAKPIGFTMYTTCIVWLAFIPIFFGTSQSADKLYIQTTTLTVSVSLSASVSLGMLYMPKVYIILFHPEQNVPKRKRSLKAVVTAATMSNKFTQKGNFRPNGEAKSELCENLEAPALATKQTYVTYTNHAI
Summary of the method: (§2)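 CHO cells expressing human mGlu4 and Gqi5, plated at 30,000 cells/well and grown overnight at 37 °C, 5% CO2. Cells were loaded with 1 μM Fluo-4 AM for 45 min at 37 °C in HBSS/20 mM HEPES/2.5 mM probenecid. Compounds were run as 10-point, 1:3 dilution series. After 142 s, EC20 glutamate was added; 147 s later, EC80 glutamate. Fluorescence was normalized to the maximal glutamate response. EC50 and %Glu Max were fitted by four-parameter logistic, with maximum normalized to PHCCC.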

[3] = molecular target: Metabotropic glutamate receptor 4 (Rattus norvegicus) (UniProt P31423); experiment: Positive allosteric modulation of rat mGlu4 receptor expressed in HEK cells co-expressing GIRK1/2 assessed as increase in glutamate-induced thallium flux preincubated for 140 secs followed by glutamate addition and measured after 2.5 mins by FluoZin-2-AM dye based fluorescence assay relative to control; assay type: cell-based
Metabotropic glutamate receptor 4 (Rattus norvegicus), sequence (P31423 whole entry): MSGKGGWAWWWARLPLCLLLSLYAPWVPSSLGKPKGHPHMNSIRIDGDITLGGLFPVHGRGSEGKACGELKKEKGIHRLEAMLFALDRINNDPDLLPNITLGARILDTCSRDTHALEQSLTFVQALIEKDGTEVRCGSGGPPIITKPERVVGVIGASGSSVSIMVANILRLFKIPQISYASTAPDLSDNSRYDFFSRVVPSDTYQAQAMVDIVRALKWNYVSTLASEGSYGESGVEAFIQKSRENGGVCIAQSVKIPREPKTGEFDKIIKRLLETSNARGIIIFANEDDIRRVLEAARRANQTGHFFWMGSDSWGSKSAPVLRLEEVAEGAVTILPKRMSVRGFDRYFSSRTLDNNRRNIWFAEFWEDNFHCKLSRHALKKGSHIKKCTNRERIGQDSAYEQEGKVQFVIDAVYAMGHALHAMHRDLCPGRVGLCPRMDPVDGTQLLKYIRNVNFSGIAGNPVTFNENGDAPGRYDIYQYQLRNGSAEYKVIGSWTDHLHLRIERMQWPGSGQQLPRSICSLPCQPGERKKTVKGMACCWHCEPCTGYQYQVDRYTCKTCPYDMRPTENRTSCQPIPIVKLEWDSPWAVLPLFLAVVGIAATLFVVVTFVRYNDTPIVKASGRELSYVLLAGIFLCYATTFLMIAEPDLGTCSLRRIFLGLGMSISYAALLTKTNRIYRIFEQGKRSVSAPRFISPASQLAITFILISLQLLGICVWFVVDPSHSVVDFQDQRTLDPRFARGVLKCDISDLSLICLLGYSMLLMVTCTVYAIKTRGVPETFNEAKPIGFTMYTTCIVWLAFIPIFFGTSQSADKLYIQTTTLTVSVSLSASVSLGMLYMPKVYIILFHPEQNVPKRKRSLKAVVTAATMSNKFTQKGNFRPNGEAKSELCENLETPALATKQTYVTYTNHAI
Summary of the method: (§3)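 HEK cells co-expressing rat mGlu4 and GIRK1/2 were loaded for 1 h at room temperature with FluoZin-2 AM (330 nM final) in HBSS/20 mM HEPES pH 7.4. Compound was incubated 140 s, then thallium buffer with or without agonist was added. Reading continued for 2.5 min at room temperature. Potency was fitted by four-parameter logistic.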

[4] = Fraction unbound in human plasma after 4 hrs by equilibrium dialysis method; assay type: ADME, cell-free
[5] = molecular target: Metabotropic glutamate receptor 4 (Rattus norvegicus, UniProt P31423); experiment: Positive allosteric modulation of rat mGlu4 receptor expressed in HEK cells co-expressing GIRK1/2 assessed as increase in glutamate-induced thallium flux preincubated for 140 secs followed by glutamate addition and measured after 2.5 mins by FluoZin-2-AM dye based fluorescence assay; assay type: cell-based; summary of the method: as §3
Metabotropic glutamate receptor 4 (Rattus norvegicus, UniProt P31423), sequence (P31423 whole entry): as above

[6] = molecular target: T2, Metabotropic glutamate receptor 4; experiment: Positive allosteric modulation of human mGlu4 receptor expressed in CHO cells co-expressing Gqi5 assessed as increase in glutamate-induced calcium mobilization preincubated for 142 secs followed by EC20 glutamate addition and measured after 147 secs by Fluo-4-AM dye based fluorescence assay relative to control; assay type: functional, cell-based; summary of the method: as §2
[7] = Intrinsic clearance in human liver microsomes at 1 uM preincubated for 5 mins followed by NADPH addition measured up to 45 mins by LC-MS/MS analysis; assay type: ADME, Microsome; settings: read-out: CLH; summary of the method: as §1
[8] = Fraction unbound in rat plasma after 4 hrs by equilibrium dialysis method; assay type: ADME, cell-free

| Compound | CLint scaled at 1 µM [1] | IC50 (Cytochrome P450 1A2) | EC50 [2] | %max [3] | fraction unbound at 4 h [4] | EC50 [5] | %max [6] | CLint scaled at 1 µM [7] | fraction unbound at 4 h [8] | Fu ([4]; 4 h) | Fu ([8]; 4 h) |
| --- | --- | --- | --- | --- | --- | --- | --- | --- | --- | --- | --- |
| Cc1noc2ccc(Nc3n[nH]c4cccnc34)cc12 | 31.8 mL/min/kg | < 100 nM | 75.9 nM | 105% | 0.062 | 95.5 nM | 91% | 14.8 mL/min/kg | 0.058 |  |  |
| CC(C)(C)Cc1nsc2cc(Nc3n[nH]c4ncccc34)ccc12 |  |  | 759 nM |  |  |  | 74% |  |  |  |  |
| c1cnc2c(Nc3ccc4c(C5CC5)nsc4c3)n[nH]c2n1 | 59.4 mL/min/kg | 700 nM | 68 nM |  | 0.012 |  | 73% | 41.2 mL/min/kg | 0.008 |  |  |
| FC1(F)CCN(Cc2nsc3cc(Nc4n[nH]c5cccnc45)cnc23)CC1 | 1080 mL/min/kg | > 30000 nM |  |  |  |  | 84% | 27.5 mL/min/kg |  | Nd(Unstable) | Nd(Unstable) |
| CC1CC(C)CN(C(=O)c2nsc3cc(Nc4n[nH]c5cccnc45)ccc23)C1 (stereo not drawn) |  |  | 447 nM |  |  |  | 63% |  |  |  |  |
| c1cnc2c(Nc3ccc4c(C5CC5)nsc4c3)n[nH]c2c1 | 176 mL/min/kg | 400 nM | 81 nM |  | 0.009 |  | 76% | 28.9 mL/min/kg | 0.014 |  |  |
| CCCC(C)c1noc2cc(Nc3n[nH]c4cccnc34)ccc12 (stereo not drawn) |  |  | 117 nM |  |  |  | 92% |  |  |  |  |
| Cc1noc2ccc(Nc3n[nH]c4ncc(F)cc34)cc12 | 39.3 mL/min/kg | 500 nM | 219 nM | 121% | 0.054 | 190 nM | 54% | 23.6 mL/min/kg | 0.044 |  |  |
| Cc1noc2c(F)cc(Nc3n[nH]c4nccnc34)cc12 |  |  | 22.9 nM |  |  |  | 70% |  |  |  |  |
| CC(C)(C)Cc1noc2cc(Nc3n[nH]c4ncccc34)ccc12 |  |  | 2820 nM |  |  |  | 84% |  |  |  |  |
| CC(C)Cc1noc2cc(Nc3n[nH]c4cccnc34)ccc12 |  |  | 813 nM |  |  |  | 53% |  |  |  |  |
| O=C(c1nsc2cc(Nc3n[nH]c4cccnc34)ccc12)N1CCOCC1 | 172 mL/min/kg |  | 275 nM |  | 0.077 |  | 62% | 44.3 mL/min/kg | 0.059 |  |  |
| CCc1noc2ccc(Nc3n[nH]c4ncccc34)cc12 |  |  | > 10000 nM |  |  |  | 54% |  |  |  |  |
| CC(C)(C)Cc1nsc2cc(Nc3n[nH]c4cccnc34)ccc12 |  |  | 269 nM |  |  |  | 70% |  |  |  |  |
| CC(C)(O)c1nsc2cc(Nc3n[nH]c4cccnc34)ccc12 |  |  | 1050 nM |  |  |  | 98% |  |  |  |  |
| CCc1nsc2cc(Nc3n[nH]c4cccnc34)ccc12 | 127 mL/min/kg |  | 40 nM |  | 0.035 |  | 77% | 35.4 mL/min/kg | 0.03 |  |  |
| CCc1nsc2cc(Nc3n[nH]c4ncccc34)ccc12 |  |  | 102 nM |  |  |  | 57% |  |  |  |  |

| Compound | CLint scaled at 1 µM [1] | IC50 (Cytochrome P450 1A2) | EC50 [2] | %max [3] | fraction unbound at 4 h [4] | EC50 [5] | %max [6] | CLint scaled at 1 µM [7] | fraction unbound at 4 h [8] | Fu ([4]; 4 h) | Fu ([8]; 4 h) |
| --- | --- | --- | --- | --- | --- | --- | --- | --- | --- | --- | --- |
| CC1CN(C(=O)c2nsc3cc(Nc4n[nH]c5cccnc45)ccc23)CC(C)O1 (stereo not drawn) | 229 mL/min/kg |  | 324 nM |  | 0.013 |  | 44% | 60 mL/min/kg | 0.034 |  |  |
| Cc1noc2cc(Nc3n[nH]c4cccnc34)ccc12 |  |  | 1860 nM |  |  |  | 86% |  |  |  |  |
| c1cnc2c(Nc3ccc4c(C5CCC5)noc4c3)n[nH]c2n1 |  |  | 708 nM |  |  |  | 102% |  |  |  |  |
| CCC(CC)c1noc2cc(Nc3n[nH]c4ncccc34)ccc12 |  |  | 525 nM |  |  |  | 97% |  |  |  |  |
| CCC(CC)c1noc2cc(Nc3n[nH]c4nccnc34)ccc12 |  |  | 98 nM |  |  |  | 106% |  |  |  |  |
| O=C(c1nsc2cc(Nc3n[nH]c4cccnc34)ccc12)N1CCC(F)(F)C1 |  |  | 331 nM |  |  |  | 92% |  |  |  |  |
| FC(F)(F)c1nsc2cc(Nc3n[nH]c4ncccc34)ccc12 |  |  | 794 nM |  |  |  | 50% |  |  |  |  |
| CCc1noc2cc(Nc3n[nH]c4cccnc34)ccc12 | 204 mL/min/kg | < 100 nM | 1350 nM |  | 0.027 |  | 72% | 69.9 mL/min/kg | 0.037 |  |  |
| CC1CCN(C(=O)c2nsc3cc(Nc4n[nH]c5cccnc45)ccc23)CC1 |  |  | 398 nM |  |  |  | 80% |  |  |  |  |
| CC(C)(C)Cc1nsc2cc(Nc3n[nH]c4cccnc34)cnc12 | 277 mL/min/kg | 22100 nM | 74 nM |  | 0.006 |  | 51% | 24.7 mL/min/kg | 0.016 |  |  |
| CCC(CC)c1noc2cc(Nc3n[nH]c4cccnc34)ccc12 | 488 mL/min/kg | 1000 nM | 129 nM |  | 0.009 |  | 92% | 84.2 mL/min/kg | 0.019 |  |  |
| c1cnc2[nH]nc(Nc3ccc4c(C5CCCC5)noc4c3)c2c1 |  |  | 2400 nM |  |  |  | 60% |  |  |  |  |
| c1cnc2c(Nc3ccc4c(C5CCC5)noc4c3)n[nH]c2c1 | 1220 mL/min/kg | 1800 nM | 851 nM |  | 0.026 |  | 88% | 83.2 mL/min/kg | 0.016 |  |  |
| CC(C)c1noc2cc(Nc3n[nH]c4cccnc34)ccc12 |  |  | 575 nM |  |  |  | 23% |  |  |  |  |
| CC(C)(C)c1nsc2cc(Nc3n[nH]c4cccnc34)ccc12 |  |  | 324 nM |  |  |  | 64% |  |  |  |  |
| CC(=O)N1CCC(c2nsc3cc(Nc4n[nH]c5cccnc45)ccc23)CC1 | 21 mL/min/kg | 21700 nM |  | 98.9% | 0.042 | 166 nM | 79% | 15.8 mL/min/kg | 0.039 |  |  |
| O=C(C1CC1)N1CCC(c2nsc3cc(Nc4n[nH]c5cccnc45)ccc23)CC1 |  |  |  |  |  |  | 111% |  |  |  |  |
